Assay results as given in PMC12069899 (Acta Pharmaceutica Sinica. B, 2024).
No end group written: not given here.

Key:
TRPV4 channel [1] = test: Analgesia in homozygous Trpv4−/− mice, CFA pain; type: in vivo, mouse; conditions: 5 mg/kg, 2 h or 3 h post-injection; n = 4–5
[2] = tested on: rats (analgesic tolerance, CCI); test: Chronic analgesic tolerance in CCI neuropathic pain; type: in vivo, rat
[3] = tested on: mice (conditioned place preference); test: Conditioned place preference; type: in vivo, mouse; conditions: s.c.; morphine 10 mg/kg; P10581 2 μg/kg, 100 μL; n = 5
Outline: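 Two-chamber boxes (20 × 20 × 20 cm), one with vertical black-white stripes and one with horizontal stripes. Conditioning training was repeated for 4 days. On Day 5, 24 h after the final dose, mice were placed in the central chamber with free access to both chambers for 15 min. Score = time on the drug-paired side postconditioning minus preconditioning. Dosing was blinded.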

[4] = tested on: rats (mechanical hyperalgesia and neuropathic pain); conditions: ref [1], [27]; cited from earlier work
rats (cold pain) = test: Cold plantar test; type: in vivo, rat; conditions: i.d. 1200 ng/kg, 5 μL; n = 5
Piezo1/Piezo2 channel = conditions: ref [63], [64]; cited from earlier work
TRPC1 and TRPC6 = conditions: MS channels in DRG neurons; ref [27]; cited from earlier work
rats (thermal pain) = test: Thermal laser test of hot pain; type: in vivo, rat; conditions: i.d. 1200 ng/kg, 5 μL; laser 52.5 ± 0.5 °C; n = 5
[5] = tested on: rats (mechanical hyperalgesia induced by Carr.); test: Randall–Selitto test, carrageenan inflammatory pain, peptide given i.d.; type: in vivo, Sprague–Dawley rat
Outline: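 SD rats (180–220 g) received Carr. (1%, 5 μL) i.d. into the right hindpaw after baseline PWT. Test compound was given i.d. in 5 μL at the inflamed site 1.5 h after Carr. PWT was measured 2 h after dosing. AUC (g·min) was calculated per rat, and ΔPWT = PWT(post-drug) − PWT(pre-drug). Saline was the control. Dosing was blinded; mean ± SEM.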

[6] = tested on: stretch-activated cationic currents in mammalian astrocytes, cardiomyocytes, and the central nervous system; conditions: ref [23], [24], [25], [26]; cited from earlier work
TRPV4 channel [7] = test: Whole-cell patch clamp, GSK101-evoked TRPV4 currents in HEK293; type: cell-based; conditions: GSK101 0.3 μmol/L, extracellular; ∼25 °C
Outline: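 HEK293 cells were transiently transfected with TRPV4 by lipofection. Whole-cell voltage clamp was performed 24 h after transfection at ~25 °C; currents were filtered at 2 kHz and digitized at 10 kHz. Current was evoked by the TRPV4 activator GSK101, with GSK219 as the selective inhibitor. Test compound stock was freshly diluted in normal saline.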

CN1CC[C@]23c4c5ccc(O)c4O[C@H]2[C@@H](O)C=C[C@H]3[C@H]1C5 [morphine]
anti-hyperalgesic effect of morphine in WT vs. Trpv4-deficient mice (TRPV4 channel [1]): equally effective in the anti-hyperalgesic effects among wild-type and Trpv4-deficient mice | loss of anti-hyperalgesic effect on repeated injection ([2]; i.d. 5 mg/kg twice a day, CCI): completely lost its anti-hyperalgesic effect from Day 4 | chronic tolerance after repeated injections ([2]; i.d. twice a day, 9 days, from Day 8 after CCI, morphine 5 mg/kg, P10581 8 μg/kg): time-dependent decrease in PWT | CPP preference score [3]: significantly increased CPP scores

GsMTx4 (GCLEFWWKCNPNDDKCCRPKLKCSKLFKLCNFSF; ends and bridges not checked; cysteine pairing not given here; UniProt Q7YT39 47-80, looked up)
reduction of mechanical hyperalgesia and neuropathic pain [4]: reduce mechanical hyperalgesia and neuropathic pain in rats | effect on PWL, cold pain (rats (cold pain)): neither P10581 nor GsMTx4 at 1200 ng/kg (i.d. 5 μL) affected PWL following cold stimulus | channel sensitivity to GsMTx4 (Piezo1/Piezo2 channel): sensitive to GsMTx4 | channel sensitivity to GsMTx4 (TRPC1 and TRPC6): GsMTx4-sensitive | effect on paw withdrawal latency (PWL), hot pain (rats (thermal pain)): did not change their PWL when compared to the saline group | effect on PWT at low dose ([5]; i.d. 0.6 μg/kg, 5 μL, n = 6): only a mild impact on PWT | IC50 for anti-hyperalgesic effect (ΔPWT) ([5]; i.d., 2 h after injection, Hill equation fit, n = 5 per group, mean ± SEM): 689.3 ± 21.5 ng/kg | dose dependence of analgesic effect ([5]; i.d., Fig. 1G): dose-dependent | inhibition of stretch-activated cationic currents [6]: inhibit stretch-activated cationic currents

CC(C)C[C@H](NC(=O)c1cc2ccccc2s1)C(=O)N1CCN(C(=O)[C@H](CO)NS(=O)(=O)c2ccc(Cl)cc2Cl)CC1 [GSK101]
activation of TRPV4 current (TRPV4 channel [7]): robust increase in the currents
